{"data": "Experimental data gathered from unrelated publications", "sample": "plasma", "note": "Lines come from different studies, so protocols differ."}
{"SMILES": "Cc1nc(Nc2ncc(C(=O)Nc3c(C)cccc3Cl)s2)cc(N2CC[C@@H](O)C2)n1", "test system": "male Sprague-Dawley rat", "conditions": "intravenous, 1 mg/kg", "measurement": "Vd", "result": "0.9 L/kg"}
{"SMILES": "CNC(=O)c1cc(Oc2ccc(NC(=O)Nc3ccc(Cl)c(C(F)(F)F)c3)cc2)ccn1", "test system": "male Sprague-Dawley rat", "conditions": "oral, 100 mg/kg, single dose", "measurement": "Vd/F", "result": "112 L/kg"}
{"SMILES": "Cc1cc(S(=O)(=O)NC2CC(N3CCN(CC4CCN(c5cccc6c5n(C)c(=O)n6C5CCC(=O)NC5=O)CC4)CC3)C2)ccc1Nc1ncc(C(F)(F)F)c(N2CCC[C@](C)(O)C2)n1 (stereo partly drawn)", "test system": "rat", "conditions": "intravenous, 2 mg/kg", "measurement": "Vd", "result": "10 L/kg"}
{"SMILES": "C1=C/COCc2cc(ccc2OCCN2CCCC2)Nc2nccc(n2)-c2cccc(c2)COC/1", "test system": "male Sprague-Dawley rat", "conditions": "oral, 36 mg/kg", "measurement": "Vd/F", "result": "192 L"}
{"SMILES": "CCCc1nc2c(C)cc(-c3nc4ccccc4n3C)cc2n1Cc1ccc(-c2ccccc2C(=O)O)cc1", "test system": "male Sprague-Dawley rat", "conditions": "oral, 8 mg/kg, single dose", "measurement": "Vd/F", "result": "46.1 L/kg"}
{"SMILES": "CNS(=O)(=O)c1ccc(Nc2ncc(C(F)(F)F)c(N3CCC[C@](C)(O)C3)n2)c(C)c1", "test system": "rat", "conditions": "intravenous, 2 mg/kg", "measurement": "Vd", "result": "3 L/kg"}
{"SMILES": "C[C@H]1Oc2cc(cnc2N)-c2c(nn(C)c2C#N)CN(C)C(=O)c2ccc(F)cc21", "test system": "male Sprague-Dawley rat", "conditions": "oral, 50 mg/kg, single dose", "measurement": "Vd/F", "result": "19 L/kg"}
{"SMILES": "Cc1cc(S(=O)(=O)NC2CC(N3CC[C@@H](OC4CN(c5cccc6c5n(C)c(=O)n6C5CCC(=O)NC5=O)C4)[C@H](F)C3)C2)ccc1Nc1ncc(C(F)(F)F)c(N2CCC[C@](C)(O)C2)n1 (stereo partly drawn)", "test system": "rat", "conditions": "intravenous, 2 mg/kg", "measurement": "Vd", "result": "10 L/kg"}
{"SMILES": "CC(=O)O[C@@H]1CC[C@@]2(C)[C@@H](CC[C@]3(C)[C@@H]2C(=O)C=C2[C@@H]4[C@@H](C)[C@H](C)CC[C@]4(C)CC[C@]23C)[C@@]1(C)C(=O)O", "test system": "female Wistar rat", "conditions": "oral, 1 mg/kg, single dose", "measurement": "Vd/F", "result": "0.28 L/kg"}
